From ChEMBL document CHEMBL1141292, “Sesquiterpenoids and artificial 19-oxygenated steroids from the formosan soft coral Nephthea erecta” (2007)
Converted amounts (≈) assume the structure as drawn.

Tests used:
[1] = system: HT-29; assay: Cytotoxicity against human HT29 cells by MTT assay; format: functional; conditions: read-out: ED50 (the source's name)
Summary of the method: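 HT-29 human colon adenocarcinoma cells; viability read by MTT assay, following a previously described procedure.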

[2] = system: P388; assay: Cytotoxicity against mouse P388 cells by MTT assay; format: functional; conditions: read-out: ED50 (the source's name)
Summary of the method: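 P-388 mouse lymphocytic leukemia cells; viability read by MTT assay, following a previously described procedure.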

SMILES	EC50 [1] [mg/L]	EC50 [2] [mg/L]
C=C(CC[C@@H](C)[C@H]1CC[C@H]2[C@@H]3C=CC4=C[C@@H]5OC[C@@]4(C[C@@H]5O)[C@H]3CC[C@]12C)C(C)C	> 10	> 10
C[C@H]1CCC[C@@]2(C)C[C@H]3OO[C@@]12C=C3C(C)(C)O	> 10	> 10
C=C(C)[C@@]1(OO)CC[C@]2(C)[C@H]3CC[C@@H](C)[C@H]3[C@@H]21	0.5 (≈ 2.12 µM)	0.3 (≈ 1.27 µM)
C=C(CC[C@@H](C)[C@H]1CC[C@H]2[C@@H]3C=CC4=CC=CC[C@]4(CO)[C@H]3CC[C@]12C)C(C)C	> 10	> 10
C[C@H]1CCC[C@@]2(C)C[C@H]3OO[C@@]12C=C3C(C)(C)OO	0.4 (≈ 1.49 µM)	0.2 (≈ 0.745 µM)
C=C(C)[C@@]1(O)CC[C@]2(C)[C@H]3CC[C@@H](C)[C@H]3[C@@H]21	> 10	> 10
C=C(C)[C@H]1[C@@H]2[C@H](C)CC[C@@H]2[C@@]2(C)CC[C@@H]12	3.2 (≈ 15.7 µM)	2.8 (≈ 13.7 µM)
C=C(CC[C@@H](C)[C@H]1CC[C@H]2[C@@H]3C[C@H]4OC[C@@]5(CC[C@H](O)C[C@]45O)[C@H]3CC[C@]12C)C(C)C	> 10	> 10
C[C@@H]1CC[C@@H](C(C)(C)O)C[C@]2(C)C1=C[C@H]1O[C@H]12 (relative stereo)	> 10	> 10
